One data set concerns Human HepG2 cells. In words: cytotoxicity against a human cell line. The data set is classed as cell-based. To be noted: read-out: HepG2 growth inhibition EC50; 95% CI in parentheses.
The nature of data set [1]: kinetic solubility in pH 6.5 buffer. The format is physicochemical. Conditions: aqueous buffer pH 6.5, pH 6.5.
Another data set concerns the target P. cynomolgi DHODH (Plasmodium cynomolgi, UniProt K6UE05). Conditions: read-out: P. cynomolgi DHODH IC50; cited from earlier work.
The conditions of data set [2]: dogs; DSM265; cited from earlier work.
For data set [3] the following is noted: DSM265; cited from earlier work.
In another data set the target is Rabbit DHODH (Oryctolagus cuniculus, UniProt G1SWF3). To be noted: read-out: Rabbit DHODH IC50; cited from earlier work.
Rabbit DHODH, sequence (G1SWF3 1-395): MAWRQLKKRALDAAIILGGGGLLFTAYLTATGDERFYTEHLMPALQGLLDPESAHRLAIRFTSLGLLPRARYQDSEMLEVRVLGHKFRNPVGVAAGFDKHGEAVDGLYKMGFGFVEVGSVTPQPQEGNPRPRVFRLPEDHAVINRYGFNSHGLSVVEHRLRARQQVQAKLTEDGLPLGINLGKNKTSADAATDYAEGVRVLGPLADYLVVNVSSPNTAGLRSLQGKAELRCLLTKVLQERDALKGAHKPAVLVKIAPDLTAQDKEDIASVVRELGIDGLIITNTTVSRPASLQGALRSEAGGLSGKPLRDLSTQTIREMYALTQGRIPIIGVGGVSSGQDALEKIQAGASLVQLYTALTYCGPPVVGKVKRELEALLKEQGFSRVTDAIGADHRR
For data set [4] the following is noted: across species; DSM265; cited from earlier work.
A further data set concerns the target Minipig DHODH (Sus scrofa, UniProt F1S3B0). To be noted: read-out: Minipig DHODH IC50; cited from earlier work.
Data set [5] concerns P. falciparum 3D7A parasites. Conditions: DSM265, cited from earlier work.
Another data set deals with P. falciparum 3D7. To be noted: cited from earlier work.
In a further data set the test system is P. vivax field isolates. In words: ex vivo 48 h schizont maturation assay. The format is cell-based. The method, boiled down:
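Field isolates came from patients at malaria clinics in Timika, Papua, Indonesia, and were tested in a 48 h schizont maturation assay adapted from the WHO microtest at 2% hematocrit. P. falciparum was run in RPMI 1640 with 10% AB+ human serum. P. vivax was run in McCoy's 5A with 20% AB+ human serum.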

Converted amounts (≈) assume the structure as drawn. Where two headings read alike, the source gives them in different places.

Minipig DHODH, sequence (F1S3B0 1-395): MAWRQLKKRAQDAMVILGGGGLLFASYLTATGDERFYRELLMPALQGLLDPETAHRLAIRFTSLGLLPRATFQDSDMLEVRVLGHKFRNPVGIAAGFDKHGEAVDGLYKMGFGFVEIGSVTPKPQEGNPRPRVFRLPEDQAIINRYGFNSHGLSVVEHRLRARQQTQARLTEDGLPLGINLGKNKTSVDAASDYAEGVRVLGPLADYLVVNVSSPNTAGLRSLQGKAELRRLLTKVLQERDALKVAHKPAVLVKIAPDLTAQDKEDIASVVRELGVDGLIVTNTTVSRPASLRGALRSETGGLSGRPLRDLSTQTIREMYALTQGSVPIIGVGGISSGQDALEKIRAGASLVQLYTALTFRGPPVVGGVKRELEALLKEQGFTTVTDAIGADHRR
P. cynomolgi DHODH, sequence (K6UE05 1-385): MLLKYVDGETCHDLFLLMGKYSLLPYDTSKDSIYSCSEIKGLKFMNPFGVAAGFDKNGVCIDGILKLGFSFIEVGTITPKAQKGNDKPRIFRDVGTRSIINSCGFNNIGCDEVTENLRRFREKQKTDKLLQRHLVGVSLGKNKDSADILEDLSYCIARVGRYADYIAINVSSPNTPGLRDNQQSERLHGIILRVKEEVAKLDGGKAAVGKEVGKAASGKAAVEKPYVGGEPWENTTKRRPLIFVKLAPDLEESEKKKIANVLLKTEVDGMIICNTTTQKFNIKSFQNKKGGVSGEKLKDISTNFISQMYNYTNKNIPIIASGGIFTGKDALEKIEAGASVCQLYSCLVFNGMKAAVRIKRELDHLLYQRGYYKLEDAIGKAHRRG

For orientation: EC50 means the midpoint of the concentration-response curve. `O=C(O)c1[nH]c(=O)[nH]c(=O)c1F` [5-fluoroorotate, reference compound]: the EC50 in the data set on Human HepG2 cells stood at 770 nM.

As usually defined, the kinetic solubility is solubility judged after dilution from a stock solution rather than from solid. Usually IC50 stands for the concentration that inhibits the measured activity by half. For the molecule `Cc1cc(Nc2ccc(S(F)(F)(F)(F)F)cc2)n2nc(C(C)(F)F)nc2n1` [DSM265], the solubility (kinetic) in [1] was 12.5 µg/mL (≈ 30.1 µM). Further, the concentration for half-maximal inhibition (IC50) was 12 nM at P. cynomolgi DHODH, over 100000 nM on Rabbit DHODH and about 100000 nM at Minipig DHODH. For the same molecule, the systemic plasma clearance in data set [2] was 1.2 mL/min/kg. Moreover, the unbound intrinsic clearance in data set [2] was 183 mL/min/kg. The predicted human half-life in data set [3] is 100 h. For the same molecule, in data set [4], the oral bioavailability was 20-70%. Besides, the EC50 in [5] (read-out: EC50, 48 h growth assay (PRR), P. falciparum 3D7, 48 h) was 11 nM; in data set [5] (read-out: unbound EC50, P. falciparum 3D7 48 h growth assay (PRR)), 1.9 nM; with P. falciparum 3D7 (read-out: Pf3D7 EC50, whole cell P. falciparum 3D7, albumax media, 72 h), 4.3 nM; with P. falciparum 3D7 (read-out: unbound EC50, P. falciparum 3D7 in vitro 72 h growth assay, DSM265), 0.73 nM. In addition, the “sensitivity of P. vivax versus P. falciparum field isolates” value in the data set with P. vivax field isolates is 5 fold.

The record behind these values is article PMC5148661 (ACS infectious diseases, 2016).
